Source: ChEMBL document CHEMBL3085624, “Design, synthesis, and biological evaluation of novel investigational nonapeptide KISS1R agonists with testosterone-suppressive activity” (J Med Chem, 2013)
Non-standard residues stand in square brackets, D forms with d. Residues, ends and D or L forms follow the SMILES beside them. 2Nal = N[C@@H](Cc1ccc2ccccc2c1)C(=O)O; Arg(Me) = CNC(=N)NCCC[C@H](N)C(=O)O; azaGly = NNC(=O)O

Biological target: T1, KiSS-1 receptor (Homo sapiens, UniProt Q969F8)
Assay: Binding affinity to human KISS1R expressed in CHO cell membranes
Settings: not given

T1 sequence (Q969F8 whole entry): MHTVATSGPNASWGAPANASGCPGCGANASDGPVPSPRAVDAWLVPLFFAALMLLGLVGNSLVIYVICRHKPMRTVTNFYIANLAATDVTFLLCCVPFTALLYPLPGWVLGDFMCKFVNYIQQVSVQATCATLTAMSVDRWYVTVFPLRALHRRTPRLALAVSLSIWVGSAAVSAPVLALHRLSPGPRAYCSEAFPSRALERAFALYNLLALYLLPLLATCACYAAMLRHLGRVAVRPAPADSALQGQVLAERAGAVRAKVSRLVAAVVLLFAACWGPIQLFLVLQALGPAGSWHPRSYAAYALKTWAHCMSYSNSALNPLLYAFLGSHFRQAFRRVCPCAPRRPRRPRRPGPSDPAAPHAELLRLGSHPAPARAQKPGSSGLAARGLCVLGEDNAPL

Row | Structure (SMILES) | Ki
1 | CNC(N)=NCCC[C@H](NC(=O)[C@H](CC(C)C)NC(=O)NNC(=O)[C@H](Cc1ccccc1)NC(=O)[C@H](CO)NC(=O)[C@H](CC(N)=O)NC(=O)[C@H](Cc1c[nH]c2ccccc12)NC(=O)[C@H](N)Cc1cccnc1)C(=O)N[C@@H](Cc1ccccc1)C(N)=O | 0.11 nM
2 | CC(C)C[C@H](NC(=O)CNC(=O)[C@H](Cc1ccccc1)NC(=O)[C@H](CO)NC(=O)[C@H](CC(N)=O)NC(=O)[C@H](Cc1c[nH]c2ccccc12)NC(=O)[C@H](CC(N)=O)NC(=O)[C@@H](N)Cc1ccc(O)cc1)C(=O)N[C@@H](CCCNC(=N)N)C(=O)N[C@@H](Cc1ccccc1)C(N)=O [KISSPEPTIN-10] | 0.039 nM
3 | CNC(N)=NCCC[C@H](NC(=O)[C@H](CC(C)C)NC(=O)NNC(=O)[C@H](Cc1ccccc1)NC(=O)[C@H](CO)NC(=O)[C@H](CC(N)=O)NC(=O)[C@@H](Cc1c[nH]c2ccccc12)NC(=O)[C@H](CC(N)=O)NC(=O)[C@H](N)Cc1ccc(O)cc1)C(=O)N[C@@H](Cc1ccccc1)C(N)=O | 0.078 nM
4 | CNC(=N)NCCC[C@H](NC(=O)[C@H](CC(C)C)NC(=O)NNC(=O)[C@H](Cc1ccccc1)NC(=O)[C@H](CO)NC(=O)[C@H](CC(N)=O)NC(=O)[C@H](Cc1c[nH]c2ccccc12)NC(=O)[C@@H](CC(N)=O)NC(=O)[C@H](N)Cc1ccc(O)cc1)C(=O)N[C@@H](Cc1ccccc1)C(N)=O | 0.062 nM

Second part, the compound after the results:

Row | Ki | Structure (SMILES)
5 | 0.12 nM | CNC(N)=NCCC[C@H](NC(=O)[C@H](CC(C)C)NC(=O)NNC(=O)[C@H](Cc1ccccc1)NC(=O)[C@H](CO)NC(=O)[C@H](CC(N)=O)NC(=O)[C@H](Cc1ccncc1)NC(=O)[C@H](CC(N)=O)NC(=O)[C@H](N)Cc1ccc(O)cc1)C(=O)N[C@@H](Cc1ccccc1)C(N)=O
6 | 0.045 nM | CC(C)C[C@H](NC(=O)NNC(=O)[C@H](Cc1ccccc1)NC(=O)[C@H](CO)NC(=O)[C@H](CC(N)=O)NC(=O)[C@H](Cc1c[nH]c2ccccc12)NC(=O)[C@H](CC(N)=O)NC(=O)[C@@H](N)Cc1ccc(O)cc1)C(=O)N[C@@H](CCCNC(=N)N)C(=O)N[C@@H](Cc1ccccc1)C(N)=O

Same assay, conditions: cho

Row | Ki | Structure (SMILES)
7 | 0.046 nM | CNC(N)=NCCC[C@H](NC(=O)[C@H](CC(C)C)NC(=O)CNC(=O)[C@H](Cc1ccccc1)NC(=O)[C@H](CO)NC(=O)[C@H](CC(N)=O)NC(=O)[C@H](Cc1c[nH]c2ccccc12)NC(=O)[C@H](CC(N)=O)NC(=O)[C@H](N)Cc1ccc(O)cc1)C(=O)N[C@@H](Cc1ccccc1)C(N)=O

Biological target: T1, KiSS-1 receptor
Assay: Agonist activity at recombinant human KISS1R expressed in CHO cells assessed as intracellular calcium mobilization incubated for 30 mins at 37 degC and 30 mins at room temperature by Fluo-4 NW staining-based FLIPR assay relative to Metastin (45 to 54)
Format: functional, cell-based
Settings: not given
How it was run: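 CHO cells stably expressing human KISS1R seeded at 15,000 cells/well, cultured 24 h, then loaded with Fluo-4 Direct in HBSS with 4 mM probenecid and 0.1% BSA (30 min 37 °C, 30 min room temperature). Compounds from 10 µM DMSO stocks diluted in sample buffer and added. Fluorescence read for 2 min at 2 s intervals. Peak counts give agonist activity. EC50 expressed as ratio to metastin(45-54).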

Row | Structure (SMILES) | fold change (FC)
8 | CNC(=N)NCCC[C@H](NC(=O)[C@H](CC(C)C)NC(=O)NNC(=O)[C@H](Cc1ccccc1)NC(=O)[C@H](CO)NC(=O)[C@H](CC(N)=O)NC(=O)[C@@H](Cc1ccncc1)NC(=O)[C@H](CC(N)=O)NC(=O)[C@H](N)Cc1ccc(O)cc1)C(=O)N[C@@H](Cc1ccccc1)C(N)=O | 3.6
9 | CNC(=N)NCCC[C@H](NC(=O)[C@H](CC(C)C)NC(=O)NNC(=O)[C@H](Cc1ccccc1)NC(=O)[C@H](CO)NC(=O)[C@H](CC(N)=O)NC(=O)[C@H](Cc1ccc2ccccc2c1)NC(=O)[C@H](N)Cc1ccc(O)cc1)C(=O)N[C@@H](Cc1ccccc1)C(N)=O (H-[dY][2Nal]NSF[azaGly]L[Arg(Me)]F-NH2) | 6.4
10 | CNC(=N)NCCC[C@H](NC(=O)[C@H](CC(C)C)NC(=O)NNC(=O)[C@H](Cc1ccccc1)NC(=O)[C@H](CO)NC(=O)[C@H](CC(N)=O)NC(=O)[C@@H](Cc1c[nH]c2ccccc12)NC(=O)[C@H](CC(N)=O)NC(=O)[C@H](N)Cc1ccc(O)cc1)C(=O)N[C@@H](Cc1ccccc1)C(N)=O | 3.7
11 | CNC(=N)NCCC[C@H](NC(=O)[C@H](CC(C)C)NC(=O)NNC(=O)[C@H](Cc1ccccc1)NC(=O)[C@H](CO)NC(=O)[C@H](CC(N)=O)NC(=O)[C@H](Cc1c[nH]c2ccccc12)NC(=O)[C@H](N)Cc1cccnc1)C(=O)N[C@@H](Cc1ccccc1)C(N)=O | 8.7
12 | CNC(=N)NCCC[C@H](NC(=O)[C@H](CC(C)C)NC(=O)NNC(=O)[C@H](Cc1ccccc1)NC(=O)[C@H](CO)NC(=O)[C@H](CC(N)=O)NC(=O)[C@H](Cc1ccccc1)NC(=O)[C@@H](CC(N)=O)NC(=O)[C@H](N)Cc1ccc(O)cc1)C(=O)N[C@@H](Cc1ccccc1)C(N)=O (H-[dY][dN]FNSF[azaGly]L[Arg(Me)]F-NH2) | 1.5
13 | CNC(=N)NCCC[C@H](NC(=O)[C@H](CC(C)C)NC(=O)NNC(=O)[C@H](Cc1ccccc1)NC(=O)[C@H](CO)NC(=O)[C@H](CC(N)=O)NC(=O)[C@H](Cc1c[nH]c2ccccc12)NC(=O)[C@@H](CC(N)=O)NC(=O)[C@H](N)Cc1ccc(O)cc1)C(=O)N[C@@H](Cc1ccccc1)C(N)=O | 2.6
14 | CNC(=N)NCCC[C@H](NC(=O)[C@H](CC(C)C)NC(=O)NNC(=O)[C@H](Cc1ccccc1)NC(=O)[C@H](CO)NC(=O)[C@H](CC(N)=O)NC(=O)[C@H](Cc1ccncc1)NC(=O)[C@@H](CC(N)=O)NC(=O)[C@@H](N)Cc1ccc(O)cc1)C(=O)N[C@@H](Cc1ccccc1)C(N)=O | 2.7
15 | CNC(=N)NCCC[C@H](NC(=O)[C@H](CC(C)C)NC(=O)NNC(=O)[C@H](Cc1ccccc1)NC(=O)[C@H](CO)NC(=O)[C@H](CC(N)=O)NC(=O)[C@H](Cc1c[nH]c2ccccc12)NC(=O)[C@H](CC(N)=O)NC(=O)[C@H](N)Cc1ccc(O)cc1)C(=O)N[C@@H](Cc1ccccc1)C(N)=O | 2.8
16 | CNC(=N)NCCC[C@H](NC(=O)[C@H](CC(C)C)NC(=O)NNC(=O)[C@H](Cc1ccccc1)NC(=O)[C@H](CO)NC(=O)[C@H](CC(N)=O)NC(=O)[C@H](Cc1ccncc1)NC(=O)[C@H](CC(N)=O)NC(=O)[C@H](N)Cc1ccc(O)cc1)C(=O)N[C@@H](Cc1ccccc1)C(N)=O | 5

The remaining lines, values ahead:

Row | fold change (FC) | Structure (SMILES)
17 | 5.8 | CNC(=N)NCCC[C@H](NC(=O)[C@H](CC(C)C)NC(=O)NNC(=O)[C@H](Cc1ccccc1)NC(=O)[C@H](CO)NC(=O)[C@H](CC(N)=O)NC(=O)[C@H](Cc1ccccc1)NC(=O)[C@H](N)Cc1cccnc1)C(=O)N[C@@H](Cc1ccccc1)C(N)=O
18 | 7.7 | CNC(=N)NCCC[C@H](NC(=O)[C@H](CC(C)C)NC(=O)NNC(=O)[C@H](Cc1ccccc1)NC(=O)[C@H](CO)NC(=O)[C@H](CC(N)=O)NC(=O)[C@H](Cc1ccccc1)NC(=O)[C@H](N)Cc1ccc(O)cc1)C(=O)N[C@@H](Cc1ccccc1)C(N)=O
19 | 1.7 | CC(C)C[C@H](NC(=O)NNC(=O)[C@H](Cc1ccccc1)NC(=O)[C@H](CO)NC(=O)[C@H](CC(N)=O)NC(=O)[C@H](Cc1c[nH]c2ccccc12)NC(=O)[C@H](CC(N)=O)NC(=O)[C@@H](N)Cc1ccc(O)cc1)C(=O)N[C@@H](CCCNC(=N)N)C(=O)N[C@@H](Cc1ccccc1)C(N)=O
20 | 7.3 | CNC(=N)NCCC[C@H](NC(=O)[C@H](CC(C)C)NC(=O)NNC(=O)[C@H](Cc1ccccc1)NC(=O)[C@H](CO)NC(=O)[C@H](CC(N)=O)NC(=O)[C@@H](NC(=O)[C@@H](CC(N)=O)NC(=O)[C@H](N)Cc1ccc(O)cc1)[C@@H](C)O)C(=O)N[C@@H](Cc1ccccc1)C(N)=O
21 | 3.7 | CNC(=N)NCCC[C@H](NC(=O)[C@H](CC(C)C)NC(=O)NNC(=O)[C@H](Cc1ccccc1)NC(=O)[C@H](CO)NC(=O)[C@H](CC(N)=O)NC(=O)[C@H](Cc1c[nH]c2ccccc12)NC(=O)[C@@H](CO)NC(=O)[C@H](N)Cc1ccc(O)cc1)C(=O)N[C@@H](Cc1ccccc1)C(N)=O
22 | 61 | CNC(=N)NCCC[C@H](NC(=O)[C@H](CC(C)C)NC(=O)NNC(=O)[C@H](Cc1ccccc1)NC(=O)[C@H](CO)NC(=O)[C@H](CC(N)=O)NC(=O)[C@H](CO)NC(=O)[C@H](N)Cc1ccc(O)cc1)C(=O)N[C@@H](Cc1ccccc1)C(N)=O (H-[dY]SNSF[azaGly]L[Arg(Me)]F-NH2)
23 | 1.7 | CNC(=N)NCCC[C@H](NC(=O)[C@H](CC(C)C)NC(=O)NNC(=O)[C@H](Cc1ccccc1)NC(=O)[C@H](CO)NC(=O)[C@H](CC(N)=O)NC(=O)[C@H](Cc1ccncc1)NC(=O)[C@@H](CC(N)=O)NC(=O)[C@H](N)Cc1ccc(O)cc1)C(=O)N[C@@H](Cc1ccccc1)C(N)=O
24 | 8.6 | CNC(=N)NCCC[C@H](NC(=O)[C@H](CC(C)C)NC(=O)NNC(=O)[C@H](Cc1ccccc1)NC(=O)[C@H](CO)NC(=O)[C@H](CC(N)=O)NC(=O)[C@@H](Cc1c[nH]c2ccccc12)NC(=O)[C@@H](CC(N)=O)NC(=O)[C@H](N)Cc1ccc(O)cc1)C(=O)N[C@@H](Cc1ccccc1)C(N)=O

Biological target: KiSS-1 receptor (Rattus norvegicus, UniProt Q924U1)
Sequence (Q924U1 whole entry): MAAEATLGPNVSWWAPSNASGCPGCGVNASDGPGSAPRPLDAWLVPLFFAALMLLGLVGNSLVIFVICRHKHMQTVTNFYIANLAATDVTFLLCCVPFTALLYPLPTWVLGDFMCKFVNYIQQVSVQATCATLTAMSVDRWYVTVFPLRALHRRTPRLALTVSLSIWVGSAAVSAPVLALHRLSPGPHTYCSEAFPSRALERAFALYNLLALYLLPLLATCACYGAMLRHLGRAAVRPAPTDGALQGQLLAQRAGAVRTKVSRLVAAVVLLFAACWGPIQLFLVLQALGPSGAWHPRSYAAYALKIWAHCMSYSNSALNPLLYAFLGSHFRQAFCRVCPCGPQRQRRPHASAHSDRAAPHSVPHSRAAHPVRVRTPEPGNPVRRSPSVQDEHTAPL
Assay: Binding affinity to rat KISS1R
Settings: not given

Row | Ki | Structure (SMILES)
25 | 0.12 nM | CNC(N)=NCCC[C@H](NC(=O)[C@H](CC(C)C)NC(=O)NNC(=O)[C@H](Cc1ccccc1)NC(=O)[C@H](CO)NC(=O)[C@H](CC(N)=O)NC(=O)[C@H](Cc1ccncc1)NC(=O)[C@H](CC(N)=O)NC(=O)[C@H](N)Cc1ccc(O)cc1)C(=O)N[C@@H](Cc1ccccc1)C(N)=O
26 | 0.13 nM | CNC(N)=NCCC[C@H](NC(=O)[C@H](CC(C)C)NC(=O)NNC(=O)[C@H](Cc1ccccc1)NC(=O)[C@H](CO)NC(=O)[C@H](CC(N)=O)NC(=O)[C@H](Cc1c[nH]c2ccccc12)NC(=O)[C@H](N)Cc1cccnc1)C(=O)N[C@@H](Cc1ccccc1)C(N)=O
